# Measurements collected from several papers.
# Protocols differ between the studies behind these lines.
# MALT1: Mucosa-associated lymphoid tissue lymphoma translocation protein 1 (MALT1, Homo sapiens, UniProt Q9UDY8)
# CDK15: Cyclin-dependent kinase 15 (CDK15, Homo sapiens, UniProt Q96Q40)
# WNK1: Serine/threonine-protein kinase WNK1 (WNK1, Homo sapiens, UniProt Q9H4A3)
Structure (SMILES),target,observed,mode,method,concentration,endpoint,result
C[C@@H](NC(=O)[C@@H](N)Cc1ccc(O)cc1)C(=O)N[C@@H](Cc1ccccc1)C(=O)NCC(=O)N[C@@H](Cc1ccc(O)cc1)C(=O)N1CCC[C@H]1C(=O)N[C@@H](CCCCN)C(=O)N[C@@H](CSC1CC(=O)N(CCCCCNC(=O)c2ccc(C3=c4cc5c(cc4Oc4cc6c(cc43)C(CS(=O)(=O)[O-])=CC(C)(C)N6C)=[N+](C)C(C)(C)C=C5CS(=O)(=O)O)c(C(=O)O)c2)C1=O)C(N)=O (stereo partly shown),"Mu-type opioid receptor (Oprm1, Mus musculus, UniProt P42866)",binding,,,,koff,0.068 s⁻¹
CC(C)[C@H](NC(=O)OCc1ccccc1)C(=O)N[C@@H](CCCN=C(N)N)C(=O)N1CCC[C@H]1C(=O)N[C@@H](CCCN=C(N)N)C(=O)CF,MALT1,enzyme activity,inhibitor,,10 nM,inhibition,56%
CCCCCn1nc(C(=O)N[C@H](C(N)=O)C(C)C)c2ccccc21,"Cannabinoid receptor 1 (CNR1, Homo sapiens, UniProt P21554)",calcium signal,agonist,fluorescence,,Emax,116%
CN(C)C(=O)COC(=O)Cc1ccc(OC(=O)c2ccc(NC(=N)N)cc2)cc1,MALT1,enzyme activity,inhibitor,,10 µM,inhibition,48%
COc1cc(Cl)c(C(=O)N[C@@H](CN[C@H]2CC[C@@H](N)CC2)Cc2ccc(C#N)cc2)cc1-c1ccc(CN[C@H](C)c2ccc(C)cc2)o1,"Serine/threonine-protein kinase Nek3 (NEK3, Homo sapiens, UniProt P51956)",enzyme activity,inhibitor,,1 µM,remaining activity,107%
O=[N+]([O-])c1cccc2[nH]c(CNc3nc(N4CCOCC4)nc4c3ncn4-c3ccsc3)nc12,CDK15,binding,,competition with immobilised ligand,10 µM,binding vs control,47%
CN(CCN1CCC(OC(=O)Nc2ccccc2-c2ccccc2)CC1)C(=O)c1ccc(CN2CCC(C(N)=O)CC2)cc1,"Endothelin-1 receptor (EDNRA, Homo sapiens, UniProt P25101)",ligand displacement,,radioligand,1 µM,inhibition,23%
COc1ncccc1-c1cnn2ccc(N3CCN(C(=O)OC(C)C)CC3)nc12,WNK1,binding,,competition with immobilised ligand,1 µM,remaining binding,74%
[H]/N=C(/N)c1ccc(NCc2nc3cc(C(=O)N(CCC(=O)O)c4ccccn4)ccc3n2C)cc1,"Vitamin K-dependent protein C (PROC, Homo sapiens, UniProt P04070)",enzyme activity,inhibitor,,0.2 µM,inhibition,16%
Fc1cccc(-n2cnc3c(NCc4nc5c(F)c(F)ccc5[nH]4)nc(N4CCOCC4)nc32)c1,CDK15,binding,,competition with immobilised ligand,10 µM,binding vs control,20%
Nc1ncc(-c2nc(N3CCOCC3)nc(N3CCOCC3)n2)c(C(F)F)n1,WNK1,binding,,competition with immobilised ligand,10 µM,remaining binding,57%
Cc1nn(C)cc1-c1nc2c(N3CCN(Cc4ccc(Cl)cc4)CC3)c(Cl)cnc2[nH]1,"Phosphatidylinositol 4-phosphate 3-kinase C2 domain-containing subunit beta (PIK3C2B, Homo sapiens, UniProt O00750)",binding,,competition with immobilised ligand,1 µM,remaining binding,100%
CCN(CC)CCCC[C@H](NC(=O)[C@H](CC(C)C)NC(=O)[C@H](C)NC(=O)[C@H](Cc1ccccc1)NC(=O)c1ccc(C(C)(C)C)cc1)C(=O)N[C@@H](CO)C(=O)OC,"ATPase family AAA domain-containing protein 2B (ATAD2B, Homo sapiens, UniProt Q9ULI0)",thermal stability,,DSF,25 µM,ΔTm,0 °C
